Measurements pooled from the literature.
Compare with care: the assays were run in different laboratories.

| SMILES | test system | setting | measurement | value |
| --- | --- | --- | --- | --- |
| CC(C)(O)c1ccccc1-c1ccc2[nH]c(/C=C/c3ccc(C(F)(F)F)cc3)nc2c1 | male human, plasma | oral, 1 mg, single dose, fasted | Tmax | 4.44 h |
| CC(=O)Nc1nnc(N2CCN([C@@H](C)c3ccc4c(c3)OCO4)CC2)s1 | rabbit, plasma | 1 µM | fraction unbound | 0.059 |
| CCc1nc2c(C)cc(N3CCN(CC(=O)N4CC(O)C4)CC3)cn2c1N(C)c1nc(-c2ccc(F)cc2)c(C#N)s1 | human, plasma | oral, 60 mg, fed, healthy volunteers | Tmax | 0.5 h |
| C[C@@H](Nc1cc(F)cc(F)c1)c1cc(C(=O)N(C)C)cc2c(=O)cc(N3CCOCC3)oc12 | human, plasma | oral, 60 mg, patients | Tmax | 4.08 h |
| CC(C)n1cc(C#N)c2cc(-n3cc(C(=O)O)cn3)ccc21 | male human, plasma | oral, 600 mg, single dose, fasted, healthy volunteers | Tmax | 2.5 h |
| CCOC(=O)[C@@]12C[C@@H]1[C@@H](n1ccc3c(NC)nc(C#Cc4ccc(Cl)s4)nc31)[C@H](O)[C@@H]2O | male Sprague-Dawley rat, plasma | oral, 1 mg/kg | MRT | 2.34 h |
| CCc1cc(C(=O)NC)c2nccc(N3CCc4c(cc(Cn5ccnc5)cc4-c4cn(C)nc4C(F)(F)F)C3=O)c2c1 | male Sprague-Dawley rat, plasma | intravenous, 3 mg/kg | MRT(0-inf) | 0.4 h |
| O=C(Nc1cc(F)c(F)c(F)c1)c1ccc(F)c(S(=O)(=O)NCc2cccc(B(O)O)c2)c1 | male Sprague-Dawley rat, plasma | oral, 20 mg/kg | MRT(0-t) | 0.84 h |
| Cn1cc(-c2ccc(S(=O)(=O)[C@@H]3C[C@@H](C(=O)NC4(C#N)CC4)N(C(=O)C4(C(F)(F)F)CC4)C3)c(C(F)(F)F)c2)cn1 | human, plasma | oral, 30 mg, single dose, fasted, healthy volunteers | Tmax | 4.51 h |
| C=CC(=O)N(C)CCOc1c(N)ncnc1-c1cc(F)cc(NC(=O)c2ccc(C3CC3)cc2F)c1C | human, blood | oral, 30 mg, single dose, healthy volunteers | Tmax | 0.5 h |
| Fc1ccc(Nc2n[nH]c3cccnc23)cc1Cl | rat, brain homogenate | – | fraction unbound | 0.0045 |
